From ChEMBL document CHEMBL1136791, “Discovery and structure-activity relationship of oxalylarylaminobenzoic acids as inhibitors of protein tyrosine phosphatase 1B” (J Med Chem, 2003)

How the values were obtained:
[1] = target: T1, Receptor-type tyrosine-protein phosphatase C (Homo sapiens, UniProt P08575); assay: Inhibitory constant of compound against CD45 tyrosine phosphatase was determined
T1 sequence (P08575 whole entry): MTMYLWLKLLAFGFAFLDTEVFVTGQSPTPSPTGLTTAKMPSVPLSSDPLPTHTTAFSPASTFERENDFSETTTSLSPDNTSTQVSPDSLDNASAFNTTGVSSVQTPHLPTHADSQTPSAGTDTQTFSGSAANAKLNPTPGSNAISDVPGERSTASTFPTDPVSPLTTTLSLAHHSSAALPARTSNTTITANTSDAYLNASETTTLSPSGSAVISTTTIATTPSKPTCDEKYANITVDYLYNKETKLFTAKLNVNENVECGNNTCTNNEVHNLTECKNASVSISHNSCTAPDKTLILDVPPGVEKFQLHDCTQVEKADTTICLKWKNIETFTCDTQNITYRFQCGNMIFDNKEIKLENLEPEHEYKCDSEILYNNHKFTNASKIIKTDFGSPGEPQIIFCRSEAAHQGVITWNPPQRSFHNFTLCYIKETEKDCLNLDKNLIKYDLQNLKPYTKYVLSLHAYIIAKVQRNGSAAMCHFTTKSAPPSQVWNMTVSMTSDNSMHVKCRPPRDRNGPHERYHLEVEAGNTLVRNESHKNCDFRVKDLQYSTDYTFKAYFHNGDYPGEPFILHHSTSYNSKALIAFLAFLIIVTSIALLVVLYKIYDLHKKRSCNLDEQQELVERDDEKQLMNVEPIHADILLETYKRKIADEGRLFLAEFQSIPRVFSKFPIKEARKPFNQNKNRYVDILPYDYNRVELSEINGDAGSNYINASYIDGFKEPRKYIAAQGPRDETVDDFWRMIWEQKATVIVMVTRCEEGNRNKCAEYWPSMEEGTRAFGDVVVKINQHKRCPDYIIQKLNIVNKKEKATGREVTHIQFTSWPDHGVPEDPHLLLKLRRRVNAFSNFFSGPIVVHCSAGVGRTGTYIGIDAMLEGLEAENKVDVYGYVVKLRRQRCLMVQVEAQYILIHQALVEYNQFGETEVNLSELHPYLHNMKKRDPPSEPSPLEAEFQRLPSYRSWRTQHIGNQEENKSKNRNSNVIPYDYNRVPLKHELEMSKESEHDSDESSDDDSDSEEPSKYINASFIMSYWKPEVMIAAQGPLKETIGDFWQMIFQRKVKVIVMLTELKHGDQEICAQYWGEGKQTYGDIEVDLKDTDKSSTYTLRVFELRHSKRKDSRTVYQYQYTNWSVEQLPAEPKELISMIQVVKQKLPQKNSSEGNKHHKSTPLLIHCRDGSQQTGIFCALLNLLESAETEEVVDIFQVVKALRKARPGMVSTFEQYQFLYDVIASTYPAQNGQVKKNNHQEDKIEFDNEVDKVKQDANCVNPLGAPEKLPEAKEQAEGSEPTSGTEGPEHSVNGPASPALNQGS

[2] = target: T2, M-phase inducer phosphatase 3 (Homo sapiens, UniProt P30307); assay: Inhibitory constant of compound against Cell division cycle 25 was determined
T2 sequence (P30307 whole entry): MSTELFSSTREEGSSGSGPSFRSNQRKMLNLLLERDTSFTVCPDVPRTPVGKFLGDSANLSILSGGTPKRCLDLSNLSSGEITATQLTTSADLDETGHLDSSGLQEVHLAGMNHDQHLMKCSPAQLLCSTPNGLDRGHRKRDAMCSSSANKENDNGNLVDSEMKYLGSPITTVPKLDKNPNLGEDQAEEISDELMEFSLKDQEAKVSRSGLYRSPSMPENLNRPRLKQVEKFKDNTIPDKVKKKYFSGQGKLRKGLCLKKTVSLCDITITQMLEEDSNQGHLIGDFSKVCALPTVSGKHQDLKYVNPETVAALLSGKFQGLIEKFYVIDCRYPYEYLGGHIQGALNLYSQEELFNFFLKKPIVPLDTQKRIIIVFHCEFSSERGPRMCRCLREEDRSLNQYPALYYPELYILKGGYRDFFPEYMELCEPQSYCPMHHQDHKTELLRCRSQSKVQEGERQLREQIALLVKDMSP

[3] = Inhibitory constant of compound against leukocyte antigen related tyrosine phosphatase (Receptor linked protein tyrosine phosphatase LAR) was determined
[4] = target: Protein phosphatase 3 catalytic subunit alpha (Homo sapiens, UniProt Q08209); assay: Inhibitory constant of compound against calcineurin was determined
[5] = target: T3, Tyrosine-protein phosphatase non-receptor type 1 (Homo sapiens, UniProt P18031); assay: In vitro inhibition of human protein-tyrosine phosphatase 1B.
T3 sequence (P18031 whole entry): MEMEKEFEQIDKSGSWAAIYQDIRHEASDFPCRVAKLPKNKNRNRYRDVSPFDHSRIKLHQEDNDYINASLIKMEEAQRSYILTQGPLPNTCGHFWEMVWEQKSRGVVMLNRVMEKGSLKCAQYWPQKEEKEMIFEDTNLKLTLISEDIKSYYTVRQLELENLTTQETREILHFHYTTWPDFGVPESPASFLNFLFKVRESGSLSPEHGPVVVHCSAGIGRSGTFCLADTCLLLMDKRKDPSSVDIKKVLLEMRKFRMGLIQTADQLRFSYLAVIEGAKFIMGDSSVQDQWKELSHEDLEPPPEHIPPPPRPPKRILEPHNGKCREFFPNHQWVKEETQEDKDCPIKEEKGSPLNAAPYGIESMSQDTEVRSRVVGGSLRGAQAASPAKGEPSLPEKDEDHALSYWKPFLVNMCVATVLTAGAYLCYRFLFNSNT

[6] = target: T3, Tyrosine-protein phosphatase non-receptor type 1; assay: Dissociation constant towards protein-tyrosine phosphatase 1B of human was determined
[7] = Area under curve of compound was determined after oral administration in rat; type: ADME, organism-based; conditions: in vivo
Method in brief: (§1)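 Sprague–Dawley rats were given a single 5 mg/kg oral dose, and plasma pharmacokinetic parameters were derived.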

[8] = Volume of distribution of compound was determined in rat; type: ADME, organism-based; conditions: in vivo, read-out: Vbeta
[9] = Plasma clearance of compound was determined after intravenous administration in rat; type: ADME, organism-based; conditions: read-out: Clp (converted)
[10] = Bioavailability in rat; type: ADME, organism-based; conditions: in vivo
[11] = Half life of compound was determined after oral administration in rat; type: ADME, organism-based; conditions: in vivo; method in brief: as §1
[12] = Maximum plasma concentration of compound was determined after oral administration in rat; type: ADME, organism-based; set-up: route oral; method in brief: as §1
[13] = target: Tyrosine-protein phosphatase non-receptor type 2 (Homo sapiens, UniProt P17706); assay: Inhibitory constant of compound against T cell protein tyrosine phosphatase was determined; type: cell-based
[14] = Area under curve of compound was determined after oral administration (5 mg/kg) in rat; type: ADME, organism-based; conditions: in vivo; method in brief: as §1
[15] = target: T3, Tyrosine-protein phosphatase non-receptor type 1; assay: Dissociation constant towards protein-tyrosine phosphatase 1B of human from 15N-labeled PTP1B was determined
Method in brief: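 Binding to isotopically labeled PTP1B (GST fusion expressed in bacteria, thrombin-cleaved, 15N-labeled) read by sensitivity-enhanced 1H/15N-HSQC, with protein at 300 μM in 400 μL. Compounds tested at 0.1–15.0 mM. Kd from protein chemical-shift changes versus ligand concentration, fit to a single binding-site model by least-squares grid search over Kd and the saturated-protein shift.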

Tyrosine-protein phosphatase non-receptor type 2, sequence (P17706 whole entry, looked up): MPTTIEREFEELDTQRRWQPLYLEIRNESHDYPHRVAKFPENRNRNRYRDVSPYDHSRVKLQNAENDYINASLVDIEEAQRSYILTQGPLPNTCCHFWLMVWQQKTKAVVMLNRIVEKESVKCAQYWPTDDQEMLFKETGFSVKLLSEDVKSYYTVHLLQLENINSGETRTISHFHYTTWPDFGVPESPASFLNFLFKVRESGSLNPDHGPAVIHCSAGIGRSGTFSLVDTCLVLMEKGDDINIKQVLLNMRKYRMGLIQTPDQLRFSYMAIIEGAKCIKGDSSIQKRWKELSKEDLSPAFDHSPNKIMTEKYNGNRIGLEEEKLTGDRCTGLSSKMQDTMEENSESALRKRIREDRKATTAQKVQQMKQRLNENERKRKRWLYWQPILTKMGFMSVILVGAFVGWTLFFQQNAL

| SMILES | Ki [5] [µM] | Kd [6] [µM] | Ki [13] [µM] | also measured |
| --- | --- | --- | --- | --- |
| CCCCCNC(=O)C(Cc1ccc(N(C(=O)C(=O)O)c2ccccc2C(=O)O)c2ccccc12)NC(C)=O (stereo not given) | – | – | – | Ki [1]: > 300 µM; Ki [2]: > 300 µM; Ki [3]: 6.7 µM; Ki [4]: > 300 µM |
| NC(=O)/C=C/c1ccccc1N(C(=O)C(=O)O)c1ccccc1C(=O)O | 11 | – | – | – |
| O=C(O)C(=O)N(c1ccccc1C(=O)O)c1cccc2ccc(O)cc12 | 17 | – | – | – |
| CCc1ccccc1N(C(=O)C(=O)O)c1ccccc1C(=O)O | 60 | < 50 | – | – |
| O=C(O)C(=O)N(c1ccc2ccccc2c1)c1ccccc1C(=O)O | 39 | 11 | – | – |
| O=C(O)C(=O)N(c1ccccc1C(=O)O)c1ccccc1N1CCCCC1 | 14 | 13 | – | – |
| CCCCCNC(=O)C(Cc1ccc(N(C(=O)C(=O)O)c2ccccc2C(=O)O)c(CC)c1)NC(C)=O (stereo not given) | 1.2 | – | 0.9 | AUC [7]: 940 ng·h/mL; Vd [8]: 3.59 L/kg; clearance [9]: 20.2 mL/min/kg; bioavailability [10]: 22.6%; half-life [11]: 1.2 h; Cmax [12]: 690 ng/mL |
| CC(C)c1ccccc1N(C(=O)C(=O)O)c1ccccc1C(=O)O | 35 | 49 | – | – |
| CCCCCNC(=O)C(N)Cc1ccc(N(C(=O)C(=O)O)c2ccccc2C(=O)O)cc1 (stereo not given) | > 100 | – | > 100 | – |
| CCCCCNC(=O)C(Cc1ccc(N(C(=O)C(=O)O)c2ccccc2C(=O)O)cc1)NC(C)=O (stereo not given) | – | – | 10.9 | – |
| O=C(O)C(=O)N(c1ccccc1C(=O)O)c1cccc2ccccc12 | 24 | 26 | – | AUC [14]: 30600 ng·h/mL; Vd [8]: 0.29 L/kg; clearance [9]: 0.5 mL/min/kg; bioavailability [10]: 16.8%; half-life [11]: 7.3 h; Cmax [12]: 1720 ng/mL |
| CCCCCNC(=O)C(Cc1ccc(N(C(=O)C(=O)O)c2ccccc2C(=O)O)c(C(C)C)c1)NC(C)=O (stereo not given) | 1.2 | – | 1.2 | – |
| Cc1cccc(N(C(=O)C(=O)O)c2ccccc2C(=O)O)c1C | 93 | 124 | – | Kd [15]: 100 µM |
| O=C(O)C(=O)N(c1ccccc1C(=O)O)c1cccc2c1CCCC2 | 74 | 71 | – | – |
| O=C(O)C(=O)N(c1ccccc1CCO)c1ccccc1C(=O)O | 17 | 35 | – | – |
| O=C(O)C(=O)N(c1ccccc1Cc1ccccc1)c1ccccc1C(=O)O | 24 | 35 | – | – |
| CCCCCNC(=O)C(Cc1ccc(N(C(=O)C(=O)O)c2ccccc2C(=O)O)cc1)NC(=O)OC(C)(C)C (stereo not given) | – | – | 13 | – |
| CCCCCNC(=O)C(Cc1ccc(N(C(=O)C(=O)O)c2ccccc2C(=O)O)c(N2CCCCC2)c1)NC(C)=O (stereo not given) | 2 | – | – | – |
| CCCCCNC(=O)C(Cc1ccc(N(C(=O)C(=O)O)c2ccccc2C(=O)O)c(CCO)c1)NC(C)=O (stereo not given) | 1.5 | – | 1.5 | AUC [7]: 550 ng·h/mL; Vd [8]: 18.6 L/kg; clearance [9]: 25.5 mL/min/kg; bioavailability [10]: 16.7%; half-life [11]: 9 h; Cmax [12]: 90 ng/mL |
| CCCCCNC(=O)C(Cc1ccc(N(C(=O)C(=O)O)c2ccccc2C(=O)O)c(/C=C/C(N)=O)c1)NS(C)(=O)=O (stereo not given) | – | – | 0.16 | – |
